Results from different studies.
Lines come from different studies, so protocols differ.
Target: Rhodopsin kinase GRK1 (GRK1, Homo sapiens, UniProt Q15835)
One construct used (Q15835 1-563): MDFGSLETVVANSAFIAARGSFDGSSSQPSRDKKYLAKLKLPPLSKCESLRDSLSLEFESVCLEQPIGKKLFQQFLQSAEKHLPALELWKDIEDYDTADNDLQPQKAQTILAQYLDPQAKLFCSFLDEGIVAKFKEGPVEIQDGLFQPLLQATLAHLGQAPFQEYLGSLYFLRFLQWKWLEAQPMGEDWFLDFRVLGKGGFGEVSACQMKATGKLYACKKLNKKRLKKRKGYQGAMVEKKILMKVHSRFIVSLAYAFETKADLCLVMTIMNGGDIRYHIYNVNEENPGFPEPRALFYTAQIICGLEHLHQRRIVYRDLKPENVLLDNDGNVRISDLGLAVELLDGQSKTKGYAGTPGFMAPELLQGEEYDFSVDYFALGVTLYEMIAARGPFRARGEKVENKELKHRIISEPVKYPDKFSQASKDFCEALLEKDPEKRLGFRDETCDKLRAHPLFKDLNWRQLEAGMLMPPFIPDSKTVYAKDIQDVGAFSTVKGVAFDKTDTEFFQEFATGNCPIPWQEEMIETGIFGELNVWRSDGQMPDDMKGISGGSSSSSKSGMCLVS

| Structure (SMILES) | test | setting | remaining binding [%] |
| --- | --- | --- | --- |
| CN(C(=O)c1ccccc1)c1cc(N(C)c2ccc3c(c2)CCc2ccc(C(=O)NCCN4CCOCC4)cc2C3=O)ccc1F | cell-free assay, competition with immobilised ligand | 1 µM | 93 |
| COc1cnc(Nc2cccc(S(N)(=O)=O)c2)nc1N1CCN(c2ccccc2)CC1 | binding, competition with immobilised ligand | 1 µM | 99 |
| C[C@@H]1CCN(c2nccc(-c3cnn4ncccc34)n2)C1 | binding | 1 µM | 77 |
| O=C(c1ccc(Nc2ncc(Cl)c(-c3ccc(Cl)s3)n2)cc1)N1CCC(N2CCCC2)CC1 | binding, competition with immobilised ligand | 1 µM | 100 |
| COc1cnc(Nc2cccc(S(N)(=O)=O)c2)nc1N1CCN(c2ccccc2)C(=O)C1 | binding, competition with immobilised ligand | 1 µM | 97 |
| O=C(NCC1CCOCC1)c1n[nH]cc1NC(=O)c1c(F)cccc1F | binding, competition with immobilised ligand | 1 µM | 77 |
| O=C(NCCCN1CCOCC1)c1ccc(Nc2ncc(Cl)c(-c3ccc(Cl)s3)n2)cc1 | binding, competition with immobilised ligand | 1 µM | 100 |
| CC1CCCN1c1nccc(-c2cnn3ncccc23)n1 (stereo not shown) | binding | 1 µM | 82 |
| CS(=O)(=O)NCC[C@H](NC(=O)c1cncc2c1cnn2-c1ccc(F)cc1)c1ccnc(S(C)(=O)=O)c1 | cell-free assay, competition with immobilised ligand | 1 µM | 100 |
| N[C@H]1CCN(c2nccc(-c3cnn4ncccc34)n2)C1 | binding | 1 µM | 100 |
| COCCOc1nc(-c2ccc(Cl)nc2)nc2c1CN(C(=O)c1ncn3ccccc13)CC2 | cell-free assay, competition with immobilised ligand | 0.1 µM | 100 |
| CN(C)c1nccc(-c2cnn3ncccc23)n1 | binding | 1 µM | 79 |
| FC(F)(F)Oc1cccc(-c2cnc3ccc(-c4ccncc4)nn23)c1 | cell-free assay, competition with immobilised ligand | 5 µM | 38 |
| O=C(NCCCN1CCOCC1)c1ccc(Nc2nccc(-c3cc4ccccc4s3)n2)cc1 | binding, competition with immobilised ligand | 1 µM | 74 |
| CN([C@@H]1CCc2c(CC(=O)O)c3cc(S(C)(=O)=O)ccc3n2C1)S(=O)(=O)c1ccc(F)cc1 | cell-free assay, competition with immobilised ligand | 1 µM | 70 |
| CCN1CCN(Cc2ccc(C(=O)Nc3ccc(C)c(Oc4ccc5c(c4)CC(=O)N5)c3)cc2C(F)(F)F)CC1 | binding, competition with immobilised ligand | 1 µM | 100 |
| COc1ncc2cc3ccccc3nc2c1C#N | cell-free assay, competition with immobilised ligand | 5 µM | 98 |
| CCC(=O)N[C@@H]1CC[C@H](C(=O)N(C)c2ccc(-c3nc4ccccc4o3)cc2)C1 | cell-free assay, competition with immobilised ligand | 1 µM | 76 |
| COc1ccnn2ncc(-c3ccnc(N(C)C)n3)c12 | binding | 1 µM | 82 |
